The test system of one data set is Trypanosoma cruzi. In words: Antitrypanosomal activity against amastigote stage of Trypanosoma cruzi infected in mouse NIH/3T3 cells after 48 hrs by Hoechst staining assay. The following applies: NIH3T3, 48 h. It counts as functional, organism-based.
A short description of data set [1]: Selectivity ratio of cytotoxic activity against mouse NIH/3T3 cells to antitrypanosomal activity against amastigote stage of Trypanosoma cruzi.
The subject of data set [2] is Plasmodium falciparum. The data set is described as follows: Antimalarial activity against late (4 to 5) gametocytic stage of Plasmodium falciparum at 100 uM after 72 hrs by image-based HTS assay relative to control. It counts as functional. An outline of the steps: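 Image-based assay on late-stage (IV–V) P. falciparum gametocytes taken from large-scale production of pure synchronized gametocytes. Compound exposure was 72 h in dose response, with duplicate or triplicate points per concentration and n ≥ 2 independent runs.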

Data set [3] relates to Trypanosoma brucei brucei. The data set is described as follows: Trypanocidal activity against Trypanosoma brucei brucei by Alamar Blue assay. Type of data set: functional, organism-based. Background: Alamar Blue is a resazurin reagent that responds to reducing activity.
The subject of data set [4] is Trypanosoma brucei brucei. In words: Antitrypanosomal activity against bloodstream form of Trypanosoma brucei brucei 427 after 3 days by Alamar Blue assay. The following applies: Trypanosoma brucei, 427, 72 h. Type of data set: functional, organism-based.
Data set [5] has as its system Plasmodium falciparum. In words: Antimalarial activity against late (4 to 5) gametocytic stage of Plasmodium falciparum after 72 hrs by image-based HTS assay. Type of data set: functional, organism-based. Summed up:
(§1)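 P. falciparum early (I–III) or late (IV–V) gametocytes from the authors' large-scale synchronized culture. Exposed to compound in dose response for 72 h. Activity read in an image-based assay. IC50 from duplicate or triplicate points, n ≥ 2, reported as mean ± SD.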

In data set [6] the test system is Plasmodium falciparum. The data set is described as follows: Antimalarial activity against late (4 to 5) gametocytic stage of Plasmodium falciparum at 120 uM after 72 hrs by image-based HTS assay relative to control. It counts as functional.
In data set [7] the test system is Plasmodium falciparum. The data set is described as follows: Antimalarial activity against asexual stage of Plasmodium falciparum 3D7 after 72 hrs by image-based HTS assay. Type of data set: functional, organism-based. The conditions noted are these: 3D7, 72 h.
In data set [8] the test system is Plasmodium falciparum. In words: Antimalarial activity against early (1 to 3) gametocytic stage of Plasmodium falciparum after 72 hrs by image-based HTS assay. Type of data set: functional, organism-based. Summed up:
as §1

The test system of data set [9] is Plasmodium falciparum. In words: Antimalarial activity against early (1 to 3) gametocytic stage of Plasmodium falciparum at 120 uM after 72 hrs by image-based HTS assay relative to control. Type of data set: functional.

The IC50 is the midpoint of a concentration-inhibition curve. A low value points to inhibition by little substance. Usually inhibition stands for the percentage by which the read-out fell short of the control.

Counter-ions that a name gives are not always drawn.

In the data set on Trypanosoma cruzi, `Clc1ccccc1C(c1ccccc1)(c1ccccc1)n1ccnc1` [CLOTRIMAZOLE] displayed a 50% inhibitory concentration (IC50) of 187 nM. In addition, the selectivity ratio in data set [1] (NIH/3T3 cells) was over 87.2. Regarding `CCN(CC)CCCC(C)Nc1ccnc2cc(Cl)ccc12` (stereo unspecified) [CHLOROQUINE], at 100 µM the inhibition in the data set on Plasmodium falciparum [2] was 100%. `O=C1c2c(O)ccc(O)c2C(=O)c2c(NCCNCCO)ccc(NCCNCCO)c21` [MITOXANTRONE HYDROCHLORIDE]: the half-maximal inhibitory concentration (IC50) in data set [3] was 1000 nM; in data set [4] it was 2.4 nM. In the data set with Trypanosoma cruzi, `c1ccc(-c2ccc(C(c3ccccc3)n3ccnc3)cc2)cc1` (stereo unspecified) [BIFONAZOLE] displayed an IC50 of 204 nM. In addition, the selectivity ratio in [1] (NIH/3T3 cells) is over 91.6. Take `C[C@H]1[C@H](OC(=O)CCC(=O)O)O[C@@H]2O[C@@]3(C)CC[C@H]4[C@H](C)CC[C@@H]1[C@@]24OO3` [ARTESUNATE]: the IC50 in the data set with Plasmodium falciparum [5] worked out at 3.43 nM. This counts as single-digit nanomolar. For `CC[C@]1(O)C[C@H]2CN(CCc3c([nH]c4ccccc34)[C@@](C(=O)OC)(c3cc4c(cc3OC)N(C=O)[C@H]3[C@@](O)(C(=O)OC)[C@H](OC(C)=O)[C@]5(CC)C=CCN6CC[C@]43[C@@H]65)C2)C1` [VINCRISTINE], in data set [4], the half-inhibitory concentration (IC50) is 30 nM. Consider `COc1cc(NC(C)CCCN)c2ncccc2c1` (stereo unspecified) [PRIMAQUINE], for which the inhibition at 120 µM in the data set with Plasmodium falciparum [6] is 40%. The figures for the IC50 in the data set with Plasmodium falciparum [7] and with Plasmodium falciparum [8] were 6090 nM and 5860 nM, respectively. As for `CC[C@H](C)[C@H](NC(=O)[C@H]([C@@H](C)CC)N(C)C(C)=O)C(=O)N[C@H](C(=O)N[C@@H](CC(C)C)C(=O)[C@@]1(C)CO1)[C@@H](C)O` [EPOXOMYCIN], the IC50 in the data set with Plasmodium falciparum [7] stood at 2.2 nM; in the data set on Plasmodium falciparum [5], 0.7 nM. On the same counts, the results for `COc1cc(C)c2c(Oc3cccc(C(F)(F)F)c3)c(OC)cc(NC(C)CCCN)c2n1` (stereo unspecified) [TAFENOQUINE] are 1070 nM and 3370 nM.

The compound `C[C@@H](c1ncncc1F)[C@](O)(Cn1cncn1)c1ccc(F)cc1F` [VORICONAZOLE] gave an IC50 with Trypanosoma cruzi of 96.5 nM. Moreover, the selectivity ratio in data set [1] (NIH/3T3 cells) came to 212. In the case of `CO[C@@]12[C@H](COC(N)=O)C3=C(C(=O)C(C)=C(N)C3=O)N1C[C@@H]1N[C@@H]12` [MITOMYCIN], in data set [3], half-maximal inhibition (IC50) was put at 1000 nM. With `CCN(CC)Cc1cc(Nc2ccnc3cc(Cl)ccc23)ccc1O`, the 50% inhibitory concentration (IC50) with Plasmodium falciparum [7] amounted to 28 nM; in the data set on Plasmodium falciparum [5], 4490 nM; in the data set on Plasmodium falciparum [8], 159 nM. In data set [4], `C/C=C/C[C@@H](C)[C@@H](O)[C@H]1C(=O)N[C@@H](CC)C(=O)N(C)CC(=O)N(C)[C@@H](CC(C)C)C(=O)N[C@@H](C(C)C)C(=O)N(C)[C@@H](CC(C)C)C(=O)N[C@@H](C)C(=O)N[C@H](C)C(=O)N(C)[C@@H](CC(C)C)C(=O)N(C)[C@@H](CC(C)C)C(=O)N(C)[C@@H](C(C)C)C(=O)N1C` [CYCLOSPORINE] showed an IC50 of 1.14 nM. Consider `Clc1ccc(CO/N=C(\Cn2ccnc2)c2ccc(Cl)cc2Cl)c(Cl)c1` [OXICONAZOLE NITRATE], for which, in the data set with Trypanosoma cruzi, it took 388 nM to reach half-maximal inhibition (IC50). The selectivity ratio in data set [1] (nih/3t3) is over 46.3.

In the data set on Trypanosoma cruzi, `N#C/C(=C1/SCC(c2ccccc2Cl)S1)n1ccnc1` (stereo unspecified) [LANOCONAZOLE] registered a concentration for half-maximal inhibition (IC50) of 67.1 nM. In addition, the selectivity ratio in data set [1] (NIH/3T3 cells) turned out to be 306. Consider `Clc1ccc(COC(Cn2ccnc2)c2ccc(Cl)cc2Cl)c(Cl)c1` (stereo unspecified) [MICONAZOLE NITRATE], for which it took 826 nM to reach half-maximal inhibition with Trypanosoma cruzi (IC50). For the same compound, the selectivity ratio in [1] (nih/3t3) is over 19.5.

With `CC(=O)O[C@H]1C(=O)[C@@]2(C)[C@H]([C@H](OC(=O)c3ccccc3)[C@]3(O)C[C@H](OC(=O)[C@H](O)[C@@H](NC(=O)c4ccccc4)c4ccccc4)C(C)=C1C3(C)C)[C@]1(OC(C)=O)CO[C@@H]1C[C@@H]2O` [PACLITAXEL], the IC50 in [3] was determined as 1000 nM. Consider `CC(=O)N1CCN(c2ccc(OCC3COC(Cn4ccnc4)(c4ccc(Cl)cc4Cl)O3)cc2)CC1` (stereo unspecified) [KETOCONAZOLE], for which half-maximal inhibition in the data set with Trypanosoma cruzi (IC50) was put at 22.7 nM. The selectivity ratio in [1] (NIH/3T3 cells) is over 853.

In data set [4], `CC[C@H](C)C(=O)O[C@H]1CCC=C2C=C[C@H](C)[C@H](CC[C@@H]3C[C@@H](O)CC(=O)O3)[C@H]21` [MEVASTATIN] showed an IC50 of 940 nM.

As to `COc1ccc(C[C@H](N)C(=O)N[C@H]2[C@@H](O)[C@H](n3cnc4c(N(C)C)ncnc43)O[C@@H]2CO)cc1` [PUROMYCIN], the IC50 in the data set with Plasmodium falciparum [7] is 64 nM; in the data set with Plasmodium falciparum [5], 46 nM; in the data set on Plasmodium falciparum [8], 137 nM. As for `C[C@H]1[C@@H](O)O[C@@H]2O[C@@]3(C)CC[C@H]4[C@H](C)CC[C@@H]1[C@@]24OO3` [ARTENIMOL], in the data set with Plasmodium falciparum [7], it took 0.7 nM to reach half-maximal inhibition (IC50). This counts as sub-nanomolar. In the case of `O[C@@H](c1cc(C(F)(F)F)nc2c(C(F)(F)F)cccc12)[C@H]1CCCCN1` (relative stereo) [(S,R)-MEFLOQUINE], the IC50 is 200 nM in the data set on Plasmodium falciparum [7] and 220 nM with Plasmodium falciparum [8]. For the compound `CCc1nc(N)nc(N)c1-c1ccc(Cl)cc1` [PYRIMETHAMINE], the results for the inhibition at 120 µM with Plasmodium falciparum [9] and in the data set on Plasmodium falciparum [6] were 40% and 100%, respectively. The IC50 in the data set on Plasmodium falciparum [7] is 14 nM. Regarding `CC[C@]1(O)C[C@@H]2CN(CCc3c([nH]c4ccccc34)[C@@](C(=O)OC)(c3cc4c(cc3OC)N(C)[C@H]3[C@@](O)(C(=O)OC)[C@H](OC(C)=O)[C@]5(CC)C=CCN6CC[C@]43[C@@H]65)C2)C1` [VINBLASTINE], the half-inhibitory concentration (IC50) in data set [4] turned out to be 94 nM. This counts as double-digit nanomolar.

`COc1ccc2nc3cc(Cl)ccc3c(Nc3cc(CN4CCCC4)c(O)c(CN4CCCC4)c3)c2n1` [PYRONARIDINE]: the IC50 came out at 46 nM with Plasmodium falciparum [7], 1300 nM in the data set with Plasmodium falciparum [5] and 131 nM with Plasmodium falciparum [8].

These data come from ChEMBL document CHEMBL2434842, “Approaches to protozoan drug discovery: phenotypic screening” (J Med Chem, 2013).
